Laboratory results reported in ChEMBL document CHEMBL5357066, “Development of Novel Membrane Disrupting Lipoguanidine Compounds Sensitizing Gram-Negative Bacteria to Antibiotics” (ACS Med Chem Lett, 2024).
Values after ≈ are worked out from the molar mass of the structure shown.

Key:
Pseudomonas aeruginosa [1] = assay: Antibacterial activity against Pseudomonas aeruginosa NCTC 13437 assessed as bacterial growth inhibition incubated for overnight by microbroth dilution method; type: functional
Summary of the method: (§1)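 Broth microdilution in Tryptic Soy Broth. DMSO stocks were diluted in TSB as 2-fold series. Overnight TSB cultures were back-diluted to OD 0.01 and mixed 1:1 with compound. Incubation was overnight at 37 °C. MIC was the lowest concentration without visible growth (<0.1 OD600). DMSO vehicle was checked at equivalent concentrations.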

Staphylococcus aureus [2] = assay: Antibacterial activity against methicillin sensitive Staphylococcus aureus ATCC 9144 assessed as bacterial growth inhibition incubated for overnight by microbroth dilution method; type: functional
Summary of the method: (§2)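 Microbroth dilution in Tryptic Soy Broth. DMSO stocks were diluted in TSB as 2-fold series. Overnight TSB cultures were back-diluted to OD 0.01 and mixed 1:1 with compound. Incubation was overnight at 37 °C. MIC is the lowest concentration with no visible growth (<0.1 OD600). DMSO at equivalent concentrations was checked.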

Staphylococcus aureus [3] = assay: Antibacterial activity against methicillin resistant Staphylococcus aureus NCTC 13616 assessed as bacterial growth inhibition incubated for overnight by microbroth dilution method; type: functional; summary of the method: as §2
Staphylococcus aureus [4] = assay: Antibacterial activity against methicillin resistant Staphylococcus aureus USA 300 assessed as bacterial growth inhibition incubated for overnight by microbroth dilution method; type: functional; summary of the method: as §2
Enterococcus faecalis [5] = assay: Antibacterial activity against vancomycin resistant Enterococcus faecalis NCTC 12201 assessed as bacterial growth inhibition incubated for overnight by microbroth dilution method; type: functional; summary of the method: as §2
Enterococcus faecium = assay: Antibacterial activity against vancomycin resistant Enterococcus faecium NCTC 12204 assessed as bacterial growth inhibition incubated for overnight by microbroth dilution method; type: functional; summary of the method: as §2
Acinetobacter baumannii [6] = assay: Antibacterial activity against Acinetobacter baumannii AYE assessed as bacterial growth inhibition incubated for overnight by microbroth dilution method; type: functional; summary of the method: as §1
Acinetobacter baumannii [7] = assay: Antibacterial activity against Acinetobacter baumannii ATCC 17978 assessed as bacterial growth inhibition incubated for overnight by microbroth dilution method; type: functional; summary of the method: as §1
Pseudomonas aeruginosa [8] = assay: Antibacterial activity against Pseudomonas aeruginosa PAO1 assessed as bacterial growth inhibition incubated for overnight by microbroth dilution method; type: functional; summary of the method: as §1
Escherichia coli [9] = assay: Antibacterial activity against Escherichia coli NCTC 12923 assessed as bacterial growth inhibition incubated for overnight by microbroth dilution method; type: functional; summary of the method: as §1
Klebsiella pneumoniae [10] = assay: Synergistic antibacterial activity against Klebsiella pneumoniae NCTC 13368 assessed as rifampicin MIC at <=0.25 times MIC incubated for overnight by microbroth dilution checkerboard assay; type: functional
Summary of the method: (§3)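 Checkerboard microdilution under MIC conditions (TSB, overnight, 37 °C). Two-fold series of each agent were combined on one plate before bacteria were added, and single-agent MICs were measured on the same plate. FIC = sum of combination MIC/alone MIC for each agent, taken from the most synergistic well. Three independent repeats, mean ± SD. ≤0.5 was taken as strong synergy and 0.5–<1 as weak.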

Klebsiella pneumoniae [11] = assay: Synergistic antibacterial activity against […] Klebsiella pneumoniae M6 assessed as rifampicin MIC at <=0.25 times MIC incubated for overnight by microbroth dilution checkerboard assay; type: functional
Summary of the method: (§4)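 Checkerboard run under the MIC conditions (TSB, overnight, 37 °C). Antibiotic and lipoguanidine 2-fold series were combined on one plate before bacteria were added. Growth/no-growth was scored as for the MIC (<0.1 OD600). Single-agent MICs were measured on the same plates. Three independent repeats were done.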

Acinetobacter baumannii [12] = assay: Synergistic antibacterial activity against Acinetobacter baumannii AYE assessed as rifampicin MIC at <=0.25 times MIC incubated for overnight by microbroth dilution checkerboard assay; type: functional; summary of the method: as §3
Acinetobacter baumannii [13] = assay: Synergistic antibacterial activity against Acinetobacter baumannii ATCC 17978 assessed as rifampicin MIC at <=0.25 times MIC incubated for overnight by microbroth dilution checkerboard assay; type: functional; summary of the method: as §3
Pseudomonas aeruginosa [14] = assay: Synergistic antibacterial activity against Pseudomonas aeruginosa PAO1 assessed as rifampicin MIC at <=0.25 times MIC incubated for overnight by microbroth dilution checkerboard assay; type: functional
Summary of the method: (§5)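 Checkerboard microdilution in Tryptic Soy Broth, run like the MIC assay. Overnight TSB cultures were back-diluted to OD 0.01 and added 1:1 to the combined two-fold series of both agents, then incubated overnight at 37 °C. Growth/no-growth was called at <0.1 OD600. MICs alone were read on the same plates. FIC index came from the most synergistic well; three independent repeats, mean ± SD.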

Pseudomonas aeruginosa [15] = assay: Synergistic antibacterial activity against Pseudomonas aeruginosa NCTC 13437 assessed as rifampicin MIC at <=0.25 times MIC incubated for overnight by microbroth dilution checkerboard assay; type: functional; summary of the method: as §5
Escherichia coli [16] = assay: Synergistic antibacterial activity against Escherichia coli NCTC 12923 assessed as rifampicin MIC at <=0.25 times MIC incubated for overnight by microbroth dilution checkerboard assay; type: functional; summary of the method: as §3
Staphylococcus aureus [17] = assay: Antibacterial activity against methicillin sensitive Staphylococcus aureus 1199B assessed as bacterial growth inhibition incubated for overnight by microbroth dilution method; type: functional; summary of the method: as §2
Klebsiella pneumoniae [18] = assay: Synergistic antibacterial activity against Klebsiella pneumoniae NCTC 13368 assessed as fold change in rifampicin MIC at <=0.25 times MIC incubated for overnight by microbroth dilution checkerboard assay relative to rifampicin alone; type: functional; summary of the method: as §4
Acinetobacter baumannii [19] = assay: Synergistic antibacterial activity against Acinetobacter baumannii AYE assessed as fold change in rifampicin MIC at <=0.25 times MIC incubated for overnight by microbroth dilution checkerboard assay relative to rifampicin alone; type: functional; summary of the method: as §3
Acinetobacter baumannii [20] = assay: Synergistic antibacterial activity against Acinetobacter baumannii ATCC 17978 assessed as fold change in rifampicin MIC at <=0.25 times MIC incubated for overnight by microbroth dilution checkerboard assay relative to rifampicin alone; type: functional; summary of the method: as §3
Pseudomonas aeruginosa [21] = assay: Synergistic antibacterial activity against Pseudomonas aeruginosa PAO1 assessed as fold change in rifampicin MIC at <=0.25 times MIC incubated for overnight by microbroth dilution checkerboard assay relative to rifampicin alone; type: functional; summary of the method: as §5
Pseudomonas aeruginosa [22] = assay: Synergistic antibacterial activity against Pseudomonas aeruginosa NCTC 13437 assessed as fold change in rifampicin MIC at <=0.25 times MIC incubated for overnight by microbroth dilution checkerboard assay relative to rifampicin alone; type: functional; summary of the method: as §5
Escherichia coli [23] = assay: Synergistic antibacterial activity against Escherichia coli NCTC 12923 assessed as fold change in rifampicin MIC at <=0.25 times MIC incubated for overnight by microbroth dilution checkerboard assay relative to rifampicin alone; type: functional; summary of the method: as §3
Klebsiella pneumoniae [24] = assay: Antibacterial activity against Klebsiella pneumoniae M6 assessed as bacterial growth inhibition incubated for overnight by microbroth dilution method
Klebsiella pneumoniae [25] = assay: Antibacterial activity against ESBL Klebsiella pneumoniae NCTC 13368 assessed as bacterial growth inhibition incubated for overnight by microbroth dilution method
Enterococcus faecalis [26] = assay: Antibacterial activity against vancomycin sensitive Enterococcus faecalis NCTC 775 assessed as bacterial growth inhibition incubated for overnight by microbroth dilution method
Acinetobacter baumannii [27] = assay: Synergistic antibacterial activity against Acinetobacter baumannii AYE assessed as bacterial growth inhibition incubated for overnight in presence of PBMN by microbroth dilution method relative to control; type: functional
Summary of the method: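 Adapted broth microdilution in TSB. The test compound was in a 2-fold dilution series, with PMBN added at a fixed 30 µg/mL. Bacteria at OD 0.02 were added, and plates were incubated overnight at 37 °C. Growth/no growth was read as for the MIC (<0.1 OD600).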

SMILES	MIC (Pseudomonas aeruginosa [1]) [µg/mL]	MIC (Staphylococcus aureus [2]) [µg/mL]	MIC (Staphylococcus aureus [3]) [µg/mL]	MIC (Staphylococcus aureus [4]) [µg/mL]	MIC (Enterococcus faecalis [5]) [µg/mL]	MIC (Enterococcus faecium) [µg/mL]	MIC (Acinetobacter baumannii [6]) [µg/mL]	MIC (Acinetobacter baumannii [7]) [µg/mL]	MIC (Pseudomonas aeruginosa [8]) [µg/mL]	MIC (Escherichia coli [9]) [µg/mL]	MIC (Klebsiella pneumoniae [10]) [µg/mL]	MIC (Klebsiella pneumoniae [11]) [µg/mL]	MIC (Acinetobacter baumannii [12]) [µg/mL]	MIC (Acinetobacter baumannii [13]) [µg/mL]	MIC (Pseudomonas aeruginosa [14]) [µg/mL]	MIC (Pseudomonas aeruginosa [15]) [µg/mL]	MIC (Escherichia coli [16]) [µg/mL]	MIC (Staphylococcus aureus [17]) [µg/mL]	fold change (FC) (Klebsiella pneumoniae [18])	fold change (FC) (Acinetobacter baumannii [19])	also measured
CCCCC/C=C\C/C=C\CCCCCCCCNC(=N)NCCCCN	> 64	8 (≈ 21.1 µM)	16 (≈ 42.3 µM)	8 (≈ 21.1 µM)	16 (≈ 42.3 µM)	16 (≈ 42.3 µM)	8 (≈ 21.1 µM)	8 (≈ 21.1 µM)	16 (≈ 42.3 µM)	4 (≈ 10.6 µM)	16	4	0.25	0.5	16	16	8	16 (≈ 42.3 µM)	0	>=4	fold change (FC) (Acinetobacter baumannii [20]): >=4; fold change (FC) (Pseudomonas aeruginosa [21]): 0; fold change (FC) (Pseudomonas aeruginosa [22]): 0; fold change (FC) (Escherichia coli [23]): 0; MIC (Klebsiella pneumoniae [24]): 8 µg/mL (≈ 21.1 µM); MIC (Klebsiella pneumoniae [25]): 16 µg/mL (≈ 42.3 µM); MIC (Enterococcus faecalis [26]): 32 µg/mL (≈ 84.5 µM)
CCCCCCCCCCCCNC(=N)NCCCCN	64 (≈ 214 µM)	2 (≈ 6.7 µM)	4 (≈ 13.4 µM)	4 (≈ 13.4 µM)	16 (≈ 53.6 µM)	16 (≈ 53.6 µM)	> 128	128 (≈ 429 µM)	> 128	16 (≈ 53.6 µM)	0.25	≤ 0.125	≤ 0.125	≤ 0.125	≤ 0.125	≤ 0.125	≤ 0.125	4 (≈ 13.4 µM)	>=4	>=4	inhibition (INH) (Acinetobacter baumannii [27]): <20%; fold change (FC) (Acinetobacter baumannii [20]): >=4; fold change (FC) (Pseudomonas aeruginosa [21]): >=4; fold change (FC) (Pseudomonas aeruginosa [22]): >=4; fold change (FC) (Escherichia coli [23]): >=4; MIC (Klebsiella pneumoniae [24]): > 128 µg/mL; MIC (Klebsiella pneumoniae [25]): > 128 µg/mL; MIC (Enterococcus faecalis [26]): 8 µg/mL (≈ 26.8 µM)
CCCCCCCC/C=C\CCCCCCCCNC(=N)NCCCCNC(=N)N	> 128	4 (≈ 9.46 µM)	2 (≈ 4.73 µM)	2 (≈ 4.73 µM)	2 (≈ 4.73 µM)	2 (≈ 4.73 µM)	32 (≈ 75.7 µM)	8 (≈ 18.9 µM)	128 (≈ 303 µM)	8 (≈ 18.9 µM)	≤ 0.125	2	≤ 0.125	≤ 0.125	16	16	8	2 (≈ 4.73 µM)	>=4	>=4	inhibition (INH) (Acinetobacter baumannii [27]): <20%; fold change (FC) (Acinetobacter baumannii [20]): >=4; fold change (FC) (Pseudomonas aeruginosa [21]): 0; fold change (FC) (Pseudomonas aeruginosa [22]): 0; fold change (FC) (Escherichia coli [23]): 0; MIC (Klebsiella pneumoniae [24]): 16 µg/mL (≈ 37.9 µM); MIC (Klebsiella pneumoniae [25]): 128 µg/mL (≈ 303 µM); MIC (Enterococcus faecalis [26]): 2 µg/mL (≈ 4.73 µM)
